Test results reported in ChEMBL document CHEMBL4732114, “Design and structural optimization of novel 2H-benzo[h]chromene derivatives that target AcrB and reverse bacterial multidrug resistance” (Eur J Med Chem, 2021).
Converted amounts (≈) assume the structure as drawn.

Legend:
[1] = system: Escherichia coli; assay: Antibacterial activity against multidrug-resistant Escherichia coli BW25113 harboring AcrB deletion mutant by two-fold broth dilution method; format: functional
In short: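 Two-fold broth dilution MIC against an isogenic BW25113 strain with AcrB deleted, run alongside the AcrB-expressing parent. The test was done to define sub-inhibitory levels for later checkerboard work.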

[2] = target: T1, Multidrug efflux pump subunit AcrB (Escherichia coli (strain K12)) (UniProt P31224); assay: Inhibition of AcrB in multidrug-resistant Escherichia coli BW25113 assessed as potentiation of erythromycin-induced antibacterial activity by measuring erythromycin MIC at 32 ug/ml by checkerboard titration method (reference value: 64 ug/ml); conditions: dose 32.0 µg/ml
T1 sequence (whole entry): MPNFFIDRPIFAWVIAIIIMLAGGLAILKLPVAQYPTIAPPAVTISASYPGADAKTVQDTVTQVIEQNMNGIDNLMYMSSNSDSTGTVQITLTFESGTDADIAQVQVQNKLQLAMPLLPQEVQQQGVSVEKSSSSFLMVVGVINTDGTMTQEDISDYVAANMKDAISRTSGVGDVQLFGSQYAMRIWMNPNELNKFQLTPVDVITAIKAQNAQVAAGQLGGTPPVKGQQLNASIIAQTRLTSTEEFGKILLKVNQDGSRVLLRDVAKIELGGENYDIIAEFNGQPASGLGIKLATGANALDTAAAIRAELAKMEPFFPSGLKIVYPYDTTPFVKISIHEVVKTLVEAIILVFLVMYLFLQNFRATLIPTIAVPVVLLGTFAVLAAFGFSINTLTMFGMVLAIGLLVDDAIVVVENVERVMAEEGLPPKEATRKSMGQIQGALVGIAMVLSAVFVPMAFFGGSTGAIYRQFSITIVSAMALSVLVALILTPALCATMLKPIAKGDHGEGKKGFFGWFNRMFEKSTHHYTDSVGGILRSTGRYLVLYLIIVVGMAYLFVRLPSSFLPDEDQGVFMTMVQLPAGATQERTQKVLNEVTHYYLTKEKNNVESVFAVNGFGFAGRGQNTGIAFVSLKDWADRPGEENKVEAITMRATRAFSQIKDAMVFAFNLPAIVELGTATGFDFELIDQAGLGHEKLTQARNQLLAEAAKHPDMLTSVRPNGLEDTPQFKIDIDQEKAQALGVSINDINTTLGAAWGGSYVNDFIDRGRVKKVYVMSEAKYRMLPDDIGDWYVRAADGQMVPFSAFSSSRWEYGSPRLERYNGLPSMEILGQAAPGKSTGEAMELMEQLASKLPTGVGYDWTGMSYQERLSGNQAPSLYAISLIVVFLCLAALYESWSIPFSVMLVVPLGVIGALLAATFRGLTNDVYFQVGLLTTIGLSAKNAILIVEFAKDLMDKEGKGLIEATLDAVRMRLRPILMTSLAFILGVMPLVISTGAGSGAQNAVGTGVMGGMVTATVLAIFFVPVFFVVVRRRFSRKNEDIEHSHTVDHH

[3] = target: T1, Multidrug efflux pump subunit AcrB (Escherichia coli (strain K12)); assay: Inhibition of AcrB in multidrug-resistant Escherichia coli BW25113 assessed as potentiation of erythromycin-induced antibacterial activity by measuring erythromycin MIC at 256 ug/ml by checkerboard titration method (reference value: 64 ug/ml); conditions: dose 256.0 µg/ml
[4] = target: T1, Multidrug efflux pump subunit AcrB (Escherichia coli (strain K12)); assay: Inhibition of AcrB in multidrug-resistant Escherichia coli BW25113 assessed as potentiation of erythromycin-induced antibacterial activity by measuring erythromycin MIC at 64 ug/ml by checkerboard titration method (reference value: 64 ug/ml); conditions: dose 64.0 µg/ml
[5] = target: T1, Multidrug efflux pump subunit AcrB (Escherichia coli (strain K12)); assay: Inhibition of AcrB in multidrug-resistant Escherichia coli BW25113 assessed as potentiation of tetraphenylphosphonium-induced antibacterial activity by measuring tetraphenylphosphonium MIC at 64 ug/ml by checkerboard titration method (reference value: 1024 ug/ml); conditions: dose 64.0 µg/ml
[6] = target: T1, Multidrug efflux pump subunit AcrB (Escherichia coli (strain K12)); assay: Inhibition of AcrB in multidrug-resistant Escherichia coli BW25113 assessed as potentiation of chloramphenicol-induced antibacterial activity by measuring chloramphenicol MIC at 16 ug/ml by checkerboard titration method (reference value: 8 ug/ml); conditions: dose 16.0 µg/ml
[7] = target: T1, Multidrug efflux pump subunit AcrB (Escherichia coli (strain K12)); assay: Inhibition of AcrB in multidrug-resistant Escherichia coli BW25113 assessed as potentiation of levofloxacin-induced antibacterial activity by measuring levofloxacin MIC at 64 ug/ml by checkerboard titration method (reference value: 0.06 ug/ml); conditions: dose 64.0 µg/ml
[8] = target: T1, Multidrug efflux pump subunit AcrB (Escherichia coli (strain K12)); assay: Inhibition of AcrB in multidrug-resistant Escherichia coli BW25113 assessed as potentiation of tetraphenylphosphonium-induced antibacterial activity by measuring tetraphenylphosphonium MIC at 128 ug/ml by checkerboard titration method (reference value: 1024 ug/ml); conditions: dose 128.0 µg/ml
[9] = target: T1, Multidrug efflux pump subunit AcrB (Escherichia coli (strain K12)); assay: Inhibition of AcrB in multidrug-resistant Escherichia coli BW25113 assessed as potentiation of chloramphenicol-induced antibacterial activity by measuring chloramphenicol MIC at 128 ug/ml by checkerboard titration method (reference value: 8 ug/ml); conditions: dose 128.0 µg/ml
[10] = target: T1, Multidrug efflux pump subunit AcrB (Escherichia coli (strain K12)); assay: Inhibition of AcrB in multidrug-resistant Escherichia coli BW25113 assessed as potentiation of chloramphenicol-induced antibacterial activity by measuring chloramphenicol MIC at 32 ug/ml by checkerboard titration method (reference value: 8 ug/ml); conditions: dose 32.0 µg/ml
[11] = target: T1, Multidrug efflux pump subunit AcrB (Escherichia coli (strain K12)); assay: Inhibition of AcrB in multidrug-resistant Escherichia coli BW25113 assessed as potentiation of tetraphenylphosphonium-induced antibacterial activity by measuring tetraphenylphosphonium MIC at 16 ug/ml by checkerboard titration method (reference value: 1024 ug/ml); conditions: dose 16.0 µg/ml
[12] = target: T1, Multidrug efflux pump subunit AcrB (Escherichia coli (strain K12)); assay: Inhibition of AcrB in multidrug-resistant Escherichia coli BW25113 assessed as potentiation of erythromycin-induced antibacterial activity by measuring erythromycin MIC at 128 ug/ml by checkerboard titration method (reference value: 64 ug/ml); conditions: dose 128.0 µg/ml
[13] = target: T1, Multidrug efflux pump subunit AcrB (Escherichia coli (strain K12)); assay: Inhibition of AcrB in multidrug-resistant Escherichia coli BW25113 assessed as potentiation of chloramphenicol-induced antibacterial activity by measuring chloramphenicol MIC at 256 ug/ml by checkerboard titration method (reference value: 8 ug/ml); conditions: dose 256.0 µg/ml
[14] = target: T1, Multidrug efflux pump subunit AcrB (Escherichia coli (strain K12)); assay: Inhibition of AcrB in multidrug-resistant Escherichia coli BW25113 assessed as potentiation of levofloxacin-induced antibacterial activity by measuring levofloxacin MIC at 128 ug/ml by checkerboard titration method (reference value: 0.06 ug/ml); conditions: dose 128.0 µg/ml
[15] = target: T1, Multidrug efflux pump subunit AcrB (Escherichia coli (strain K12)); conditions: Escherichia coli BW25113; dose 256.0 µg/ml
[16] = target: T1, Multidrug efflux pump subunit AcrB (Escherichia coli (strain K12)); assay: Inhibition of AcrB in multidrug-resistant Escherichia coli BW25113 assessed as potentiation of tetraphenylphosphonium-induced antibacterial activity by measuring tetraphenylphosphonium MIC at 32 ug/ml by checkerboard titration method (reference value: 1024 ug/ml); conditions: dose 32.0 µg/ml
[17] = target: T1, Multidrug efflux pump subunit AcrB (Escherichia coli (strain K12)); assay: Inhibition of AcrB in multidrug-resistant Escherichia coli BW25113 assessed as potentiation of levofloxacin-induced antibacterial activity by measuring levofloxacin MIC at 32 ug/ml by checkerboard titration method (reference value: 0.06 ug/ml); conditions: dose 32.0 µg/ml
[18] = target: T1, Multidrug efflux pump subunit AcrB (Escherichia coli (strain K12)); assay: Inhibition of AcrB in multidrug-resistant Escherichia coli BW25113 assessed as potentiation of tetraphenylphosphonium-induced antibacterial activity by measuring tetraphenylphosphonium MIC at 256 ug/ml by checkerboard titration method (reference value: 1024 ug/ml); conditions: dose 256.0 µg/ml
[19] = target: T1, Multidrug efflux pump subunit AcrB (Escherichia coli (strain K12)); assay: Inhibition of AcrB in multidrug-resistant Escherichia coli BW25113 assessed as potentiation of levofloxacin-induced antibacterial activity by measuring levofloxacin MIC at 256 ug/ml by checkerboard titration method (reference value: 0.06 ug/ml); conditions: dose 256.0 µg/ml
[20] = target: T1, Multidrug efflux pump subunit AcrB (Escherichia coli (strain K12)); conditions: Escherichia coli BW25113; dose 16.0 µg/ml
[21] = target: T1, Multidrug efflux pump subunit AcrB (Escherichia coli (strain K12)); assay: Inhibition of AcrB in multidrug-resistant Escherichia coli BW25113 assessed as potentiation of erythromycin-induced antibacterial activity by measuring erythromycin MIC at 16 ug/ml by checkerboard titration method (reference value: 64 ug/ml); conditions: dose 16.0 µg/ml
[22] = target: T1, Multidrug efflux pump subunit AcrB (Escherichia coli (strain K12)); conditions: Escherichia coli BW25113; dose 32.0 µg/ml
[23] = target: T1, Multidrug efflux pump subunit AcrB (Escherichia coli (strain K12)); conditions: Escherichia coli BW25113; dose 128.0 µg/ml
[24] = target: T1, Multidrug efflux pump subunit AcrB (Escherichia coli (strain K12)); assay: Inhibition of AcrB in multidrug-resistant Escherichia coli BW25113 assessed as potentiation of chloramphenicol-induced antibacterial activity by measuring chloramphenicol MIC at 64 ug/ml by checkerboard titration method (reference value: 8 ug/ml); conditions: dose 64.0 µg/ml
[25] = target: T1, Multidrug efflux pump subunit AcrB (Escherichia coli (strain K12)); assay: Inhibition of AcrB in multidrug-resistant Escherichia coli BW25113 assessed as potentiation of levofloxacin-induced antibacterial activity by measuring levofloxacin MIC at 16 ug/ml by checkerboard titration method (reference value: 0.06 ug/ml); conditions: dose 16.0 µg/ml
[26] = target: T1, Multidrug efflux pump subunit AcrB (Escherichia coli (strain K12)); conditions: Escherichia coli BW25113; dose 64.0 µg/ml

Structure (SMILES): C[C@H]1COc2c(N3CCN(C)CC3)c(F)cc3c(=O)c(C(=O)O)cn1c23.C[C@H]1COc2c(N3CCN(C)CC3)c(F)cc3c(=O)c(C(=O)O)cn1c23.O [LEVOFLOXACIN]
- MIC [1]: 0.04 µg/mL

Structure (SMILES): CO[C@H]1/C=C/O[C@@]2(C)Oc3c(C)c(O)c4c(O)c(c(/C=N/N5CCN(C)CC5)c(O)c4c3C2=O)NC(=O)/C(C)=C\C=C\[C@H](C)[C@H](O)[C@@H](C)[C@@H](O)[C@@H](C)[C@H](OC(C)=O)[C@@H]1C [RIFAMPIN]
- MIC [1]: 16 µg/mL (≈ 19.4 µM)

Structure (SMILES): c1ccc([P+](c2ccccc2)(c2ccccc2)c2ccccc2)cc1 [TETRAPHENYLPHOSPHONIUM]
- MIC [1]: 32 µg/mL

Structure (SMILES): C[C@@H](Cc1ccc(O)c(O)c1)[C@@H](C)Cc1ccc(O)c(O)c1
- MIC [2]: 64 µg/mL
- MIC [3]: 32 µg/mL
- MIC [4]: 64 µg/mL
- MIC [5]: 1020 µg/mL
- MIC [6]: 8 µg/mL
- MIC [7]: 0.03 µg/mL
- MIC [8]: 128 µg/mL
- MIC [9]: 4 µg/mL
- MIC [10]: 8 µg/mL
- MIC [11]: 1020 µg/mL
- MIC [12]: 64 µg/mL
- MIC [13]: 2 µg/mL
- MIC [14]: 0.03 µg/mL
- MIC [15]: 16 µg/mL (≈ 52.9 µM)
- MIC [16]: 1020 µg/mL
- MIC [17]: 0.06 µg/mL
- MIC [18]: 64 µg/mL
- MIC [19]: 0.03 µg/mL
- MIC [20]: 16 µg/mL (≈ 52.9 µM)
- MIC [21]: 64 µg/mL
- MIC [22]: 16 µg/mL (≈ 52.9 µM)
- MIC [23]: 16 µg/mL (≈ 52.9 µM)
- MIC [24]: 8 µg/mL
- MIC [25]: 0.06 µg/mL
- MIC [26]: 16 µg/mL (≈ 52.9 µM)
